Measured values reported in ChEMBL document CHEMBL5724801, “EUbOPEN Chemogenomics Library - Multiplex” (2024).
Where “and” joins values, the source holds several entries; their conditions need not be identical. Identical values can stand only once.

Tested on: Fibroblast
Assay: Multiplex assay against human fibroblast
Assay type: toxicity, cell-based
Outline: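 Live cells were stained at seeding with Hoechst33342, BioTracker Green Microtubule Cytoskeleton Dye, MitoTracker Red and Annexin V Alexa Fluor 680, then imaged on a CQ1 microscope at 37°C and 5% CO2 after compound addition. CellPathfinder machine-learning gating split cells into Hoechst high-intensity objects or normal cells. Normal cells were split into healthy, pyknosed or fragmented nuclei, and pyknosed cells into mitotic or apoptotic. Tubulin, mitochondrial-mass and membrane-permeability phenotypes are per cents of healthy-nucleus cells.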

[1] = 12 h, 1 µM, compound concentration 1 uM
[2] = 12 h, 10 µM, compound concentration 10 uM
[3] = 24 h, 1 µM, compound concentration 1 uM
[4] = 24 h, 10 µM, compound concentration 10 uM
[5] = 48 h, 1 µM, compound concentration 1 uM
[6] = 48 h, 10 µM, compound concentration 10 uM

COc1cccc2c1c(NS(=O)(=O)c1ccc(Cl)s1)nn2Cc1cccc(CNC(=O)C(C)(C)O)c1
Population Apoptotic (%) [1]: 43% and 33%
Population Fragmented Nuclei (%) [1]: 16% and 26%
Population Healthy Nuclei (%) [1]: 66% and 54%
Population Hoechst High Intensity Objects (%) [1]: 0%
Population Membrane Permeable-Phenotype (%) [1]: 1% and 4%
Population Mitochondria Different-Phenotype (%) [1]: 2% and 1%
Population Mitotic Cells (%) [1]: 56% and 66%
Population Normal (%) [1]: 99% and 100%
Population Pyknosed Nuclei (%) [1]: 17% and 18%
Population Tubulin-Different-Phenotype (%) [1]: 27% and 18%
Total Cell Count [1]: 134 and 112
Population Apoptotic (%) [2]: 42% and 41%
Population Fragmented Nuclei (%) [2]: 13% and 24%
Population Healthy Nuclei (%) [2]: 72% and 55%
Population Hoechst High Intensity Objects (%) [2]: 2% and 7%
Population Membrane Permeable-Phenotype (%) [2]: 1% and 7%
Population Mitochondria Different-Phenotype (%) [2]: 11% and 4%
Population Mitotic Cells (%) [2]: 57% and 58%
Population Normal (%) [2]: 97% and 92%
Population Pyknosed Nuclei (%) [2]: 13% and 19%
Population Tubulin-Different-Phenotype (%) [2]: 37% and 55%
Total Cell Count [2]: 211 and 174
Population Apoptotic (%) [3]: 55% and 50%
Population Fragmented Nuclei (%) [3]: 19% and 28%
Population Healthy Nuclei (%) [3]: 68% and 49%
Population Hoechst High Intensity Objects (%) [3]: 2% and 1%
Population Membrane Permeable-Phenotype (%) [3]: 2% and 7%
Population Mitochondria Different-Phenotype (%) [3]: 3% and 5%
Population Mitotic Cells (%) [3]: 44% and 50%
Population Normal (%) [3]: 97% and 98%
Population Pyknosed Nuclei (%) [3]: 12% and 22%
Population Tubulin-Different-Phenotype (%) [3]: 28% and 35%
Total Cell Count [3]: 144 and 110
Population Apoptotic (%) [4]: 48% and 50%
Population Fragmented Nuclei (%) [4]: 11% and 22%
Population Healthy Nuclei (%) [4]: 74% and 55%
Population Hoechst High Intensity Objects (%) [4]: 2% and 8%
Population Membrane Permeable-Phenotype (%) [4]: 1% and 6%
Population Mitochondria Different-Phenotype (%) [4]: 7% and 2%
Population Mitotic Cells (%) [4]: 52% and 50%
Population Normal (%) [4]: 97% and 92%
Population Pyknosed Nuclei (%) [4]: 13% and 22%
Population Tubulin-Different-Phenotype (%) [4]: 30% and 48%
Total Cell Count [4]: 190 and 175
Population Apoptotic (%) [5]: 62% and 75%
Population Fragmented Nuclei (%) [5]: 21% and 26%
Population Healthy Nuclei (%) [5]: 66% and 60%
Population Hoechst High Intensity Objects (%) [5]: 5% and 2%
Population Membrane Permeable-Phenotype (%) [5]: 1% and 8%
Population Mitochondria Different-Phenotype (%) [5]: 5% and 3%
Population Mitotic Cells (%) [5]: 37% and 25%
Population Normal (%) [5]: 94% and 97%
Population Pyknosed Nuclei (%) [5]: 12%
Population Tubulin-Different-Phenotype (%) [5]: 30% and 55%
Total Cell Count [5]: 135 and 99
Population Apoptotic (%) [6]: 63% and 51%
Population Fragmented Nuclei (%) [6]: 13% and 33%
Population Healthy Nuclei (%) [6]: 73% and 49%
Population Hoechst High Intensity Objects (%) [6]: 5% and 6%
Population Membrane Permeable-Phenotype (%) [6]: 3%
Population Mitochondria Different-Phenotype (%) [6]: 10% and 4%
Population Mitotic Cells (%) [6]: 36% and 48%
Population Normal (%) [6]: 94% and 93%
Population Pyknosed Nuclei (%) [6]: 12% and 17%
Population Tubulin-Different-Phenotype (%) [6]: 40% and 43%
Total Cell Count [6]: 187

OCCCNc1cc(-c2ccnc(Nc3cccc(Cl)c3)n2)ccn1
Population Apoptotic (%) [1]: 58% and 50%
Population Fragmented Nuclei (%) [1]: 15% and 21%
Population Healthy Nuclei (%) [1]: 66% and 53%
Population Hoechst High Intensity Objects (%) [1]: 4% and 6%
Population Membrane Permeable-Phenotype (%) [1]: 0% and 5%
Population Mitochondria Different-Phenotype (%) [1]: 9% and 13%
Population Mitotic Cells (%) [1]: 41% and 50%
Population Normal (%) [1]: 95% and 93%
Population Pyknosed Nuclei (%) [1]: 18% and 24%
Population Tubulin-Different-Phenotype (%) [1]: 52% and 47%
Total Cell Count [1]: 139 and 138
Population Apoptotic (%) [2]: 61% and 52%
Population Fragmented Nuclei (%) [2]: 38% and 65%
Population Healthy Nuclei (%) [2]: 44% and 24%
Population Hoechst High Intensity Objects (%) [2]: 10% and 6%
Population Membrane Permeable-Phenotype (%) [2]: 9% and 20%
Population Mitochondria Different-Phenotype (%) [2]: 25% and 11%
Population Mitotic Cells (%) [2]: 38% and 47%
Population Normal (%) [2]: 89% and 93%
Population Pyknosed Nuclei (%) [2]: 17% and 9%
Population Tubulin-Different-Phenotype (%) [2]: 88% and 84%
Total Cell Count [2]: 136 and 227
Population Apoptotic (%) [3]: 56% and 46%
Population Fragmented Nuclei (%) [3]: 16% and 29%
Population Healthy Nuclei (%) [3]: 65% and 48%
Population Hoechst High Intensity Objects (%) [3]: 2% and 3%
Population Membrane Permeable-Phenotype (%) [3]: 1% and 6%
Population Mitochondria Different-Phenotype (%) [3]: 20% and 10%
Population Mitotic Cells (%) [3]: 43% and 53%
Population Normal (%) [3]: 97% and 96%
Population Pyknosed Nuclei (%) [3]: 17% and 22%
Population Tubulin-Different-Phenotype (%) [3]: 60% and 55%
Total Cell Count [3]: 136 and 139
Population Apoptotic (%) [4]: 80%
Population Fragmented Nuclei (%) [4]: 36% and 63%
Population Healthy Nuclei (%) [4]: 42% and 27%
Population Hoechst High Intensity Objects (%) [4]: 11% and 6%
Population Membrane Permeable-Phenotype (%) [4]: 7% and 12%
Population Mitotic Cells (%) [4]: 20%
Population Normal (%) [4]: 88% and 93%
Population Pyknosed Nuclei (%) [4]: 20% and 9%
Population Tubulin-Different-Phenotype (%) [4]: 86% and 80%
Total Cell Count [4]: 138 and 218
Population Apoptotic (%) [5]: 46% and 37%
Population Fragmented Nuclei (%) [5]: 27% and 36%
Population Healthy Nuclei (%) [5]: 47% and 30%
Population Hoechst High Intensity Objects (%) [5]: 8% and 7%
Population Membrane Permeable-Phenotype (%) [5]: 1% and 5%
Population Mitochondria Different-Phenotype (%) [5]: 20% and 24%
Population Mitotic Cells (%) [5]: 53% and 62%
Population Normal (%) [5]: 91% and 92%
Population Pyknosed Nuclei (%) [5]: 25% and 32%
Population Tubulin-Different-Phenotype (%) [5]: 66% and 45%
Total Cell Count [5]: 136 and 132
Population Apoptotic (%) [6]: 91% and 85%
Population Fragmented Nuclei (%) [6]: 39% and 58%
Population Healthy Nuclei (%) [6]: 39% and 30%
Population Hoechst High Intensity Objects (%) [6]: 14% and 6%
Population Membrane Permeable-Phenotype (%) [6]: 15% and 20%
Population Mitochondria Different-Phenotype (%) [6]: 42% and 20%
Population Mitotic Cells (%) [6]: 8% and 14%
Population Normal (%) [6]: 85% and 93%
Population Pyknosed Nuclei (%) [6]: 21% and 11%
Population Tubulin-Different-Phenotype (%) [6]: 77% and 64%
Total Cell Count [6]: 134 and 192
